Data on 4 molecules can be found in ChEMBL document CHEMBL1135644, “Effect of spermine conjugation on the cytotoxicity and cellular transport of acridine” (J Med Chem, 2002).

Broadly, the IC50 is the concentration needed to halve the response being measured. Higher therefore signals weaker potency in that assay. For orientation: IC25 means the point of the concentration-response curve where the effect stands at 25%. In general, Ki refers to a measure of affinity in units of concentration, obtained from inhibition or displacement. Lower therefore signals tighter binding.

Test [1] is described as follows: Ratio of cellular uptake in CHO cells to that of CHO-MG cells. It counts as functional.
The subject of a further test is Nucleic Acid. The test is described as follows: Drug concentration required to produce 50% inhibition of fluorescence bound ethidium to CT-DNA (1.26:1) (+/-SEM 5%). The note with it: Bos taurus. It counts as functional. The essentials:
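Ethidium displacement: 1 μM CT-DNA with 1.26 μM ethidium bromide; conjugate stock added serially. Fluorescence was read at excitation 546 nm and emission 595 nm. The value is the conjugate concentration cutting DNA-bound ethidium fluorescence by 50%. Mean of three determinations (±5%).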

Test [2] deals with L1210. Kind of test: In vitro 50% cell growth inhibition by the compound in L1210 cells. Type of test: functional, cell-based. The following applies: Mus musculus. In a few lines:
(§1)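 L1210 cells were seeded at 5 × 10^4 cells/mL with conjugate added at seeding, in medium with 2 mM aminoguanidine, for 48 h exposure. Growth was measured by MTT absorbance at 540 nm relative to untreated controls.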

Test [3] concerns CHO. Kind of test: In vitro 50% cell growth inhibition by the compound in CHO cells. It counts as functional, cell-based. The note with it: Cricetulus griseus. The essentials:
(§2)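 CHO or CHO-MG cells were trypsinized and plated singly at 2 × 10^3 cells/mL in RPMI 1640/10% FCS with 2 mM aminoguanidine (proline for CHO-MG). Conjugates were added after overnight incubation, with 48 h exposure. Growth was read by MTT formazan absorbance at 540 nm relative to untreated controls. The value is the concentration giving 25% or 50% growth inhibition.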

The test system of test [4] is L1210. The test is described as follows: In vitro 25% cell growth inhibition by the compound in L1210 cells with 5 mM DFMO addition. The following applies: Mus musculus. Type of test: functional. The essentials:
(§3)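 L1210 cells were seeded at 5 × 10^4 cells/mL, and conjugate plus 5 mM DFMO were added at seeding with 2 mM aminoguanidine present. After 48 h, growth was read by MTT at 540 nm relative to DFMO-only controls.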

Test [5] deals with L1210. The test is described as follows: In vitro 25% cell growth inhibition by the compound in L1210 cells. It counts as functional. The note with it: Mus musculus. In a few lines:
as §1

In test [6] the test system is L1210. The test is described as follows: Cellular uptake of conjugates in L1210 cells (control) at a concentration of 2 uM (+/-15% SEM). The following applies: Mus musculus. It counts as functional, cell-based. The essentials:
(§4)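 L1210 cells were seeded at 2 × 10^5 cells/mL with conjugate added at seeding, in medium containing 2 mM aminoguanidine, and cultured 24 h. Washed cells were extracted in 0.2 N HClO4/2 M NaCl for 16 h at 4 °C. Intracellular conjugate was quantified by fluorimetry and expressed as nmol/mg protein. Mean of three determinations (±15%).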

The test system of test [7] is CHO-MG. Kind of test: Cellular uptake of conjugates in CHO-MG cells at a concentration of 0.5 uM (+/-15% SEM). It counts as functional, cell-based. The note with it: Cricetulus griseus. In a few lines: (§5)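 Conjugates added 24 h after seeding (1 × 10^5 cells/mL, RPMI 1640 with 10% FCS and 2 mM aminoguanidine; proline added for CHO-MG) and left for 24 h. Cells were washed in 0.14 M NaCl, sonicated in 0.2 N HClO4/2 M NaCl and held 16 h at 4 °C. Conjugate in the supernatant was measured by fluorimetry against standards and expressed per mg protein (Folin). Mean of three determinations (±15%).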

Test [8] deals with L1210. The test is described as follows: Cellular uptake of conjugates in L1210 cells in presence of 500 uM SPD at a concentration of 1 uM (+/-15% SEM). Type of test: functional, cell-based. The following applies: Mus musculus. The essentials:
(§6)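 Same as the L1210 uptake assay: seeded at 2 × 10^5 cells/mL, conjugate plus 500 μM spermidine added together at seeding, 24 h exposure. Extraction in HClO4/NaCl, fluorimetric quantitation, normalized to protein. Mean of three determinations (±15%).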

For test [9], the system named is L1210. Kind of test: In vitro 50% cell growth inhibition by the compound in L1210 cells with 5 mM DFMO addition. The note with it: Mus musculus. Type of test: functional, cell-based. The essentials: as §3
For test [10], the system named is L1210. The test is described as follows: Cellular uptake of conjugates in L1210 cells in presence of 500 uM SPD at a concentration of 0.5 uM (+/-15% SEM). It counts as functional, cell-based. The following applies: Mus musculus. The essentials: as §6
In test [11] the test system is L1210. Kind of test: Cellular uptake of conjugates in L1210 cells (control) at a concentration of 0.5 uM (+/-15% SEM). The note with it: Mus musculus. Type of test: functional, cell-based. In a few lines:
as §4

Test [12] deals with CHO. Kind of test: Cellular uptake of conjugates in CHO cells at a concentration of 0.5 uM (+/-15% SEM). Type of test: functional, cell-based. The following applies: Cricetulus griseus. The essentials:
as §5

Test [13] concerns CHO-MG. The test is described as follows: In vitro 50% cell growth inhibition by the compound in CHO-MG cells. It counts as functional, cell-based. The following applies: Cricetulus griseus. The essentials:
as §2

The test system of test [14] is L1210. The test is described as follows: Inhibition of [14C]SPD uptake by the compound in 5 min initial rate transport assay in L1210 cells. Type of test: functional, cell-based, Mus musculus.
Test [15] relates to L1210. Kind of test: Cellular uptake of conjugates in L1210 cells (control) at a concentration of 1 uM (+/-15% SEM). It counts as functional, cell-based. The following applies: Mus musculus. The essentials: as §4
For test [16], the system named is L1210. Kind of test: Cellular uptake of conjugates in L1210 cells pretreated with 5 mM DFMO at a concentration of 1 uM (+/-15% SEM). Type of test: functional, cell-based. The following applies: Mus musculus. In a few lines:
(§7)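 L1210 cells were seeded at 10^5 cells/mL in medium with 5 mM DFMO, and conjugates were added 24 h later. Cells were harvested after a further 24 h, extracted in 0.2 N HClO4/2 M NaCl and assayed by fluorimetry, expressed per mg protein. Mean of three determinations (±15%).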

Test [17] concerns CHO. Kind of test: In vitro 25% cell growth inhibition by the compound in CHO cells with 5 mM DFMO addition. It counts as functional. The note with it: Cricetulus griseus. The essentials: (§8)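 CHO or CHO-MG cells were plated at 2 × 10^3 cells/mL and incubated overnight. Conjugates and 5 mM DFMO were then added together, with 2 mM aminoguanidine present, for 48 h. MTT absorbance at 540 nm was expressed relative to DFMO-treated controls. The value is the concentration inhibiting growth 25% or 50%.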

The test system of test [18] is CHO-MG. Kind of test: In vitro 25% cell growth inhibition by the compound in CHO-MG cells. It counts as functional, Cricetulus griseus. The following applies: Cricetulus griseus, CHO-MG; read-out: IC25. The essentials:
as §2

Test [19] has as its system CHO-MG. Kind of test: In vitro 50% cell growth inhibition by the compound in CHO-MG cells with 5 mM DFMO addition. It counts as functional, cell-based. The following applies: Cricetulus griseus. The essentials:
as §8

Test [20] concerns L1210. The test is described as follows: Cellular uptake of conjugates in L1210 cells pretreated with 5 mM DFMO at a concentration of 0.5 uM (+/-15% SEM). Type of test: functional, cell-based. The note with it: Mus musculus. The essentials: as §7
The subject of test [21] is CHO. The test is described as follows: In vitro 50% cell growth inhibition by the co mpound in CHO cells with 5 mM DFMO addition. It counts as functional, cell-based. The note with it: Cricetulus griseus. In a few lines: as §8
Test [22] deals with L1210. The test is described as follows: Cellular uptake of conjugates in L1210 cells in presence of 500 uM SPD at a concentration of 2 uM (+/-15% SEM). The note with it: Mus musculus. Type of test: functional, cell-based. The essentials: as §6
Test [23] has as its system L1210. Kind of test: Cellular uptake of conjugates in L1210 cells pretreated with 5 mM DFMO at a concentration of 2 uM (+/-15% SEM). It counts as functional, cell-based. The note with it: Mus musculus. The essentials:
as §7

In test [24] the test system is CHO. Kind of test: In vitro 25% cell growth inhibition by the compound in CHO cells. Type of test: functional. The following applies: Cricetulus griseus. The essentials: as §2
Test [25] deals with CHO-MG. Kind of test: In vitro 25% cell growth inhibition by the compound in CHO-MG cells with 5 mM DFMO addition. Type of test: functional. The note with it: Cricetulus griseus. The essentials:
as §8

For the molecule `Cl.NCCCNCCCCNCCCNCCCCN=c1c2ccccc2[nH]c2ccccc12`, the Ratio in [1] stood at 3.1. Further, the Concentration for 50% ethidium displacement from DNA (C50) in the test with Nucleic Acid worked out at 110 nM. Also, the IC50 with L1210 [2] was 2300 nM; with CHO [3] it was 2300 nM; with L1210 [9] it was 600 nM; in the test on CHO-MG [13], 7200 nM. Further, the IC25 in the test on L1210 [4] came to 160 nM; in the test on L1210 [5], 1100 nM. In addition, the Uptake (nM (mg of protein)-1) with L1210 [6] was 0.491; in the test with CHO-MG [7], 0.026; in the test on L1210 [8], 0.28; in the test on L1210 [10], 0.094; in the test on L1210 [11] it was 0.193; in the test on CHO [12] it was 0.081. Moreover, in the test with L1210 [15], the Uptake (nM (mg of protein)-1) came out at 0.362. The affinity in the test with L1210 [14], expressed as Ki, was 83 nM.

Regarding `Cl.NCCCNCCCCNCCCNCCCNc1c2ccccc2nc2ccccc12`, the Ratio in [1] came out at 3.1. For the same molecule, the Uptake (nM (mg of protein)-1) in the test with L1210 [16] was 0.728; in the test on L1210 [20] it was 0.496; in the test on L1210 [22], 0.553; in the test on L1210 [23], 1.58; in the test with L1210 [6] it was 0.717; in the test with CHO-MG [7] it was 0.054. Also, the Uptake (nM (mg of protein)-1) in the test with L1210 [8] is 0.188; in the test with L1210 [10] it was 0.053; in the test on L1210 [11] it was 0.186; in the test with CHO [12], 0.167; in the test on L1210 [15], 0.307. Further, the IC25 came out at 320 nM in the test with CHO [17]; 1800 nM with CHO-MG [18]; 140 nM in the test on L1210 [4]; 1400 nM with L1210 [5]; 900 nM with CHO [24]; 2500 nM in the test on CHO-MG [25]. The Concentration for 50% ethidium displacement from DNA (C50) with Nucleic Acid came out at 110 nM. Moreover, the IC50 is 2800 nM with L1210 [2]; 7300 nM with CHO-MG [19]; 1300 nM in the test on CHO [21]; 2300 nM in the test with CHO [3]; 900 nM with L1210 [9]; 6100 nM in the test on CHO-MG [13]. Besides, affinity in the test on L1210 [14] was put at a Ki of 129 nM.

As to `c1ccc2nc3ccccc3cc2c1`, the Concentration for 50% ethidium displacement from DNA (C50) with Nucleic Acid turned out to be 142000 nM.

In the test with Nucleic Acid, `NCCCNCCCCNCCCN` returned a CC50 of 6800 nM.
